The results in this text go back to ChEMBL document CHEMBL1132212, “Structure-activity relationship of small-sized HIV protease inhibitors containing allophenylnorstatine” (J Med Chem, 1999).

Some results are limits rather than exact numbers.

The target in data set [1] is Human immunodeficiency virus type 1 protease (Human immunodeficiency virus 1) (UniProt Q72874). Description: Inhibition of recombinant HIV-1 protease (NY-5) using 50 nM. An outline of the steps: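 Recombinant HIV-1 protease (NY5 sequence) was expressed in E. coli and purified. It was preincubated with inhibitor in DMSO for 5 min at 37 °C in MES–NaOH pH 6.0 with DTT and EDTA. Substrate H-SQNYPIV-OH was then added for 60 min at 37 °C, and the reaction was stopped with TFA. The PIV product was measured by reverse-phase HPLC at 215 nm against a synthetic standard.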

Data set [2] is described as follows: Time of maximum plasma concentration (Tmax) was determined in dogs fed after oral administration of 25 mg/kg of the compound. The class given is ADME, organism-based, Canis lupus familiaris. Also on record: dose 25 mg/kg, route oral. The settings on record: dog. An outline of the steps:
(§1)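 Male beagles (7–10 kg) were assigned six per group. Each received 25 mg/kg from a 12.5 mg/mL solution in 50% PEG-in-water, either as an iv bolus via the cephalic vein or by oral gavage, fed or fasted overnight. Plasma was measured by HPLC. Analysis was noncompartmental: trapezoidal AUC, terminal-slope t1/2, CL = dose/AUC, Vdss from AUMC/AUC, and F from oral vs iv AUC. Values are mean ± SEM.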

Data set [3] can be described thus: Time of maximum plasma concentration (Tmax) was determined in rats after intraduodenal administration of the drug. Type of data set: ADME, organism-based. The following applies: rat. An outline of the steps:
(§2)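 Three male Sprague–Dawley rats (300–400 g) per compound were anesthetized and dosed at 10 mg/kg in 50% PEG. Dosing was iv via the femoral vein or id by tube into the duodenum. Plasma was extracted with internal standard and analyzed by C18 HPLC with UV at 210 nm. Analysis was noncompartmental; F was calculated from id vs iv AUC. Values are mean ± SEM.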

Another data set relates to CEM-SS. Description: Antiviral activity was determined based on inhibition of HIV-1 IIIB induced cytopathic effects in CEM-SS cells in vitro using tetrazolium reagent. The class given is functional, cell-based. The following applies: Homo sapiens. The method, boiled down: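 CEM-SS cells (2.5 × 10^4 cells/mL) were cultured with HIV-1 IIIB and compound in RPMI-1640 with 10% FCS and gentamicin for 6 days at 37 °C in 5% CO2. The virus titer was set to kill all cells by day 6. Cytopathic effect was read by XTT staining, and IC50 was taken as the mean of duplicates.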
In general terms: Cytopathic effects are the visible damage that an infection or toxin causes in cultured cells.

Data set [4] is described as follows: Maximum plasma concentration (Cmax) was determined in dogs fed after oral administration of 25 mg/kg of the compound. Type of data set: ADME, organism-based, Canis lupus familiaris. Also on record: dose 25 mg/kg, route oral. The following applies: dog. An outline of the steps: as §1
Data set [5] can be described thus: Plasma clearance rate (CL) was determined in dogs after intravenous administration of 25 mg/kg of the compound. Type of data set: ADME, organism-based, Canis lupus familiaris. Also on record: dose 25 mg/kg, route intravenous. The settings on record: dog. The method, boiled down: as §1
A short description of data set [6]: Plasma half life was determined in dogs after intravenous administration of 25 mg/kg of the compound. The class given is ADME, organism-based, Canis lupus familiaris. Also on record: dose 25 mg/kg, route intravenous. The settings on record: dog. The method, boiled down:
as §1

Data set [7] in a line: Percent bioavailability (F%) was determined in fasted dogs after oral administration of 25 mg/kg of the compound. The following applies: dog, in vivo. Type of data set: ADME, organism-based, Canis lupus familiaris. An outline of the steps:
as §1

Data set [8] has as its system Canis familiaris. Description: Area under curve (AUC) was determined in dogs fed after oral administration of 25 mg/kg of the compound. Also noted: dose 25 mg/kg, route oral. The settings on record: dog, in vivo. The class given is ADME, organism-based, Canis lupus familiaris. An outline of the steps: as §1
In data set [9] the test system is Canis familiaris. Description: Area under curve (AUC) was determined in fasted dogs after oral administration of 25 mg/kg of the compound. The class given is ADME, organism-based, Canis lupus familiaris. Also on record: dose 25 mg/kg, route oral. The following applies: dog, in vivo. The method, boiled down:
as §1

The nature of data set [10]: Percent bioavailability (F%) was determined in dogs fed after oral administration of 25 mg/kg of the compound. The following applies: dog, in vivo. Type of data set: ADME, organism-based, Canis lupus familiaris. An outline of the steps:
as §1

Data set [11] in a line: Maximum plasma concentration (Cmax) was determined in rats after intraduodenal administration of the drug. Also on record: route intraduodenal. The following applies: rat. Type of data set: ADME, organism-based. An outline of the steps:
as §2

The target of data set [12] is Human immunodeficiency virus type 1 protease (Human immunodeficiency virus 1, UniProt Q72874). Description: Inhibition of recombinant HIV-1 protease (NY-5).
Data set [13] in a line: Maximum plasma concentration (Cmax) was determined in fasted dogs after oral administration of 25 mg/kg of the compound. Type of data set: ADME, organism-based, Canis lupus familiaris. Also on record: dose 25 mg/kg, route oral. The settings on record: dog. The method, boiled down: as §1
A short description of data set [14]: Plasma half life was determined in rats after intravenous administration of the drug. The following applies: rat. The class given is ADME, organism-based. The method, boiled down:
as §2

Data set [15] is described as follows: Bioavailability in rat after i.d. administration. The settings on record: in vivo. The class given is ADME, organism-based. An outline of the steps: as §2
The subject of data set [16] is Canis familiaris. Description: Area under curve (AUC) was determined in dogs fed after intravenous administration of 25 mg/kg of the compound. The class given is ADME, organism-based, Canis lupus familiaris. Also on record: dose 25 mg/kg, route intravenous. The following applies: dog, in vivo. An outline of the steps:
as §1

Data set [17] in a line: Volume of distribution (Vdss) was determined in dogs after intravenous administration of 25 mg/kg of the compound. The class given is ADME, organism-based, Canis lupus familiaris. Also on record: dose 25 mg/kg, route intravenous. The following applies: dog, in vivo, read-out: Vdss. An outline of the steps:
as §1

Data set [18] is described as follows: Toxic concentration was determined for CEM-SS cells. The class given is toxicity, cell-based. The settings on record: human, read-out: TC50 (the source's name). The method, boiled down: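 CEM-SS cells (2.5 × 10^4 cells/mL) were exposed to compound in RPMI-1640 with 10% FCS and gentamicin for 6 days at 37 °C in 5% CO2. Viability was read by XTT staining, and TC50 was taken as the mean of duplicates.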

Data set [19] can be described thus: Time of maximum plasma concentration (Tmax) was determined in fasted dogs after oral administration of 25 mg/kg of the compound. The settings on record: dog. Type of data set: ADME, organism-based, Canis lupus familiaris. Also on record: dose 25 mg/kg, route oral. An outline of the steps:
as §1

A word on the inhibition: it is the relative decrease from the control value, in per cent. The term Tmax denotes the time at which the peak concentration occurs. By IC50 is commonly meant the concentration needed to halve the response being measured. The low end stands for inhibition by little substance, the high end for a need for much substance. As usually defined, the Cmax is the highest concentration seen after dosing. The term clearance denotes the rate of elimination divided by the concentration. Higher therefore signals efficient removal. Broadly, the half-life is the time needed for the level to fall by half in the phase considered. As usually defined, the bioavailability is the share of a dose that reaches the circulation, judged against a reference dose that is usually intravenous. Read a low bioavailability as little systemic uptake. As usually defined, the AUC is the area under the concentration-time curve, a measure of exposure. A higher AUC goes with high exposure. What is called Ki is the dissociation constant of the complex between target and ligand, obtained from inhibition or displacement.

For `Cc1ccccc1CNC(=O)[C@H]1N(C(=O)[C@@H](O)[C@H](Cc2ccccc2)NC(=O)c2cccc(O)c2C)CSC1(C)C`, in data set [1], the inhibition stood at 96%. In addition, the values for the Tmax in data set [2], in [3] and in [19] were 1.5 h, 1 h and 1 h, respectively. This compound also yielded an IC50 in the data set with CEM-SS of 7 nM. The Cmax in data set [4] was found to be 4.02 µM; in data set [11] it was 0.7 µM; in data set [13], 5.3 µM. The clearance in data set [5] is 14.7 mL/min/kg. The results for the half-life in [6] and in data set [14] were 1.57 h and 1.55 h, respectively. Also, the values for the bioavailability in [7], in [10] and in data set [15] were 37.1%, 32.6% and 41.6%, respectively. Also, the AUC in the data set on Canis familiaris [8] amounted to 16.8 µM·h; in the data set on Canis familiaris [9], 19.1 µM·h; with Canis familiaris [16], 51.6 µM·h. In addition, the Ki in [12] was determined as 0.33 nM. Also, the Vd in [17] turned out to be 1.58 L/kg. Also, in [18], the CC50 is over 20000 nM.
